Test results taken from ChEMBL document CHEMBL1129454, “HIV protease inhibitory bis-benzamide cyclic ureas: a quantitative structure-activity relationship analysis” (J Med Chem, 1996).
The source made the active and inactive calls. The calls are words filed in the database; no cut-off is given here.

What was measured:
[1] = target: T1, Human immunodeficiency virus type 1 protease (Human immunodeficiency virus 1, UniProt Q72874); assay: Inhibitory activity against HIV-1 protease
How it was run: (§1)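 Cleavage products were separated by anion-exchange HPLC and the product quantified by fluorescence. Each compound was assayed at least twice and the mean reported; assay SD <±40%.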

[2] = tested on: Human immunodeficiency virus 1; assay: The concentration required to inhibit HIV-1 RNA synthesis by 90%. Viral RNA quantified by a sandwich hybridization assay; type: functional
How it was run: (§2)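 Susceptible T-cell lines grown in individual microtiter wells were infected with HIV. Cell-associated viral RNA was measured by RNA hybridization 3 days after infection. […] Assay SD was <±37%. Cytotoxicity was scored separately by tetrazolium dye metabolism, because RNA assay results are valid only at non-cytotoxic doses.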

[3] = target: T1, Human immunodeficiency virus type 1 protease; assay: Binding affinity for HIV-1 protease; how it was run: as §1
[4] = target: T1, Human immunodeficiency virus type 1 protease; assay: Binding affinity was evaluated on HIV Protease enzyme; not active; how it was run: as §1
[5] = target: T1, Human immunodeficiency virus type 1 protease; assay: Binding affinity was evaluated with recombinant single chain dimeric HIV protease enzyme with a fluorescent substrate; not active; how it was run: as §1
[6] = tested on: T-cell; assay: The concentration of the antiviral compound required to inhibit HIV RNA synthesis by 90%. viral RNA was quantified by sandwich hybridization assay; not active; type: functional, cell-based; how it was run: as §2

Row | SMILES | Ki [1] | IC90 ([2]; Human immunodeficiency virus 1) | Ki [3] | IC90 [2] | Ki [4] | Ki [5] | IC90 [6]
1 | O=C(Nc1nncs1)c1cccc(CN2C(=O)N(Cc3cccc(C(=O)Nc4nncs4)c3)[C@H](Cc3ccccc3)[C@H](O)[C@@H](O)[C@H]2Cc2ccccc2)c1 | 0.11 nM | 51.3 nM |  |  |  |  | 
2 | O=C(Nc1ccc(Cl)cn1)c1cccc(CN2C(=O)N(Cc3cccc(C(=O)Nc4ccc(Cl)cn4)c3)[C@H](Cc3ccccc3)[C@H](O)[C@@H](O)[C@H]2Cc2ccccc2)c1 | 0.012 nM | 14.7 nM | 0.01 nM |  |  |  | 
3 | CC(C)(C)NC(=O)[C@@H]1C[C@@H]2CCCC[C@@H]2CN1C[C@@H](O)[C@H](Cc1ccccc1)NC(=O)[C@H](CC(N)=O)NC(=O)c1ccc2ccccc2n1 |  | 10.4 nM |  |  |  |  | 
4 | O=C(Nc1ccccc1)c1cccc(CN2C(=O)N(Cc3cccc(C(=O)Nc4ccccc4)c3)[C@H](Cc3ccccc3)[C@H](O)[C@@H](O)[C@H]2Cc2ccccc2)c1 | 0.43 nM | 510 nM | 0.37 nM |  |  |  | 
5 | Cc1cc(C)nc(NC(=O)c2cccc(CN3C(=O)N(Cc4cccc(C(=O)Nc5cc(C)cc(C)n5)c4)[C@H](Cc4ccccc4)[C@H](O)[C@@H](O)[C@H]3Cc3ccccc3)c2)c1 | 0.016 nM | 6.6 nM | 0.02 nM |  |  |  | 
6 | CC(C)(C)NC(=O)c1cccc(CN2C(=O)N(Cc3cccc(C(=O)NC(C)(C)C)c3)[C@H](Cc3ccccc3)[C@H](O)[C@@H](O)[C@H]2Cc2ccccc2)c1 | 2.4 nM | 717 nM | 2.6 nM |  |  |  | 
7 | Cc1cccc(NC(=O)c2cccc(CN3C(=O)N(Cc4cccc(C(=O)Nc5cccc(C)n5)c4)[C@H](Cc4ccccc4)[C@H](O)[C@@H](O)[C@H]3Cc3ccccc3)c2)n1 | 0.02 nM | 3.2 nM | 0.02 nM |  |  |  | 
8 | O=C(NCC(F)(F)F)c1cccc(CN2C(=O)N(Cc3cccc(C(=O)NCC(F)(F)F)c3)[C@H](Cc3ccccc3)[C@H](O)[C@@H](O)[C@H]2Cc2ccccc2)c1 | 0.21 nM | 92.5 nM | 0.21 nM |  |  |  | 
9 | Cc1ccnc(NC(=O)c2cccc(CN3C(=O)N(Cc4cccc(C(=O)Nc5nccc(C)n5)c4)[C@H](Cc4ccccc4)[C@H](O)[C@@H](O)[C@H]3Cc3ccccc3)c2)n1 | 0.115 nM | 124 nM | 0.12 nM |  |  |  | 
10 | NC(=O)c1cccc(CN2C(=O)N(Cc3cccc(C(N)=O)c3)[C@H](Cc3ccccc3)[C@H](O)[C@@H](O)[C@H]2Cc2ccccc2)c1 | 0.039 nM | 709 nM | 0.06 nM |  |  |  | 
11 | CCCNC(=O)c1cccc(CN2C(=O)N(Cc3cccc(C(=O)NCCC)c3)[C@H](Cc3ccccc3)[C@H](O)[C@@H](O)[C@H]2Cc2ccccc2)c1 | 0.359 nM | 259 nM | 0.28 nM |  |  |  | 
12 | O=C(Nc1ccccn1)c1cccc(CN2C(=O)N(Cc3cccc(C(=O)Nc4ccccn4)c3)[C@H](Cc3ccccc3)[C@H](O)[C@@H](O)[C@H]2Cc2ccccc2)c1 | 0.043 nM | 2.8 nM | 0.01 nM |  |  |  | 
13 | Cc1ccc(NC(=O)c2cccc(CN3C(=O)N(Cc4cccc(C(=O)Nc5ccc(C)cn5)c4)[C@H](Cc4ccccc4)[C@H](O)[C@@H](O)[C@H]3Cc3ccccc3)c2)nc1 | 0.011 nM | 3.1 nM | 0.01 nM |  |  |  | 
14 | Cc1ccnc(NC(=O)c2cccc(CN3C(=O)N(Cc4cccc(C(=O)Nc5cc(C)ccn5)c4)[C@H](Cc4ccccc4)[C@H](O)[C@@H](O)[C@H]3Cc3ccccc3)c2)c1 | 0.027 nM | 7.7 nM | 0.03 nM |  |  |  | 
15 | O=C(Nc1cccnc1)c1cccc(CN2C(=O)N(Cc3cccc(C(=O)Nc4cccnc4)c3)[C@H](Cc3ccccc3)[C@H](O)[C@@H](O)[C@H]2Cc2ccccc2)c1 | 0.29 nM | 123 nM | 0.29 nM |  |  |  | 
16 | Cc1cnc(NC(=O)c2cccc(CN3C(=O)N(Cc4cccc(C(=O)Nc5ncc(C)s5)c4)[C@H](Cc4ccccc4)[C@H](O)[C@@H](O)[C@H]3Cc3ccccc3)c2)s1 | 0.014 nM | 17.8 nM |  |  |  |  | 
17 | Cc1coc(NC(=O)c2cccc(CN3C(=O)N(Cc4cccc(C(=O)Nc5nc(C)co5)c4)[C@H](Cc4ccccc4)[C@H](O)[C@@H](O)[C@H]3Cc3ccccc3)c2)n1 | 0.064 nM | 59.6 nM |  |  |  |  | 
18 | CC(C)CN(C[C@@H](O)[C@H](Cc1ccccc1)NC(=O)O[C@H]1CCOC1)S(=O)(=O)c1ccc(N)cc1 |  | 46 nM |  |  |  |  | 
19 | O=C(Nc1ncc[nH]1)c1cccc(CN2C(=O)N(Cc3cccc(C(=O)Nc4ncc[nH]4)c3)[C@H](Cc3ccccc3)[C@H](O)[C@@H](O)[C@H]2Cc2ccccc2)c1 | 0.014 nM | 45.5 nM |  |  |  |  | 
20 | CNC(=O)c1cccc(CN2C(=O)N(Cc3cccc(C(=O)NC)c3)[C@H](Cc3ccccc3)[C@H](O)[C@@H](O)[C@H]2Cc2ccccc2)c1 (stereo in doubt; 6) | 0.066 nM |  | 0.06 nM | 80.5 nM |  |  | 
21 | CNC(=O)c1cccc(CN2C(=O)N(Cc3cccc(C(=O)NC)c3)[C@H](Cc3ccccc3)[C@H](O)[C@@H](O)[C@H]2Cc2ccccc2)c1 (stereo in doubt; 31) | 1.9 nM |  |  |  |  |  | 
22 | CC(C)NC(=O)c1cccc(CN2C(=O)N(Cc3cccc(C(=O)NC(C)C)c3)[C@H](Cc3ccccc3)[C@H](O)[C@@H](O)[C@H]2Cc2ccccc2)c1 | 0.579 nM | 266 nM | 0.58 nM |  |  |  | 

Row | SMILES | Ki [1] | IC90 ([2]; Human immunodeficiency virus 1) | Ki [3] | IC90 [2] | Ki [4] | Ki [5] | IC90 [6]
23 | CONC(=O)c1cccc(CN2C(=O)N(Cc3cccc(C(=O)NOC)c3)[C@H](Cc3ccccc3)[C@H](O)[C@@H](O)[C@H]2Cc2ccccc2)c1 | 0.045 nM | 214 nM | 0.08 nM |  |  |  | 
24 | O=C(Nc1ccc(C(F)(F)F)cn1)c1cccc(CN2C(=O)N(Cc3cccc(C(=O)Nc4ccc(C(F)(F)F)cn4)c3)[C@H](Cc3ccccc3)[C@H](O)[C@@H](O)[C@H]2Cc2ccccc2)c1 | 0.085 nM | 63.4 nM | 0.09 nM |  |  |  | 
25 | O=C(Nc1cnccn1)c1cccc(CN2C(=O)N(Cc3cccc(C(=O)Nc4cnccn4)c3)[C@H](Cc3ccccc3)[C@H](O)[C@@H](O)[C@H]2Cc2ccccc2)c1 | 0.018 nM | 3.5 nM | 0.02 nM |  |  |  | 
26 | O=C(Nc1ccncc1)c1cccc(CN2C(=O)N(Cc3cccc(C(=O)Nc4ccncc4)c3)[C@H](Cc3ccccc3)[C@H](O)[C@@H](O)[C@H]2Cc2ccccc2)c1 | 0.41 nM | 93.7 nM | 0.41 nM |  |  |  | 
27 | CC1(C)O[C@@H]2[C@@H](O1)[C@@H](Cc1ccccc1)N(Cc1cccc(C#N)c1)C(=O)N(Cc1cccc(C#N)c1)[C@@H]2Cc1ccccc1 |  |  |  |  | Not Active | Not Active | inactive
28 | Cc1cccnc1NC(=O)c1cccc(CN2C(=O)N(Cc3cccc(C(=O)Nc4ncccc4C)c3)[C@H](Cc3ccccc3)[C@H](O)[C@@H](O)[C@H]2Cc2ccccc2)c1 | 0.26 nM | 50.3 nM | 0.26 nM |  |  |  | 
29 | CCCCNC(=O)c1cccc(CN2C(=O)N(Cc3cccc(C(=O)NCCCC)c3)[C@H](Cc3ccccc3)[C@H](O)[C@@H](O)[C@H]2Cc2ccccc2)c1 | 0.424 nM | 255 nM | 0.424 nM |  |  |  | 
30 | O=C(Nc1ncc(Cl)cc1Cl)c1cccc(CN2C(=O)N(Cc3cccc(C(=O)Nc4ncc(Cl)cc4Cl)c3)[C@H](Cc3ccccc3)[C@H](O)[C@@H](O)[C@H]2Cc2ccccc2)c1 | 0.245 nM | 43 nM | 0.24 nM |  |  |  | 
31 | O=C(Nc1nccs1)c1cccc(CN2C(=O)N(Cc3cccc(C(=O)Nc4nccs4)c3)[C@H](Cc3ccccc3)[C@H](O)[C@@H](O)[C@H]2Cc2ccccc2)c1 |  | 1.7 nM |  |  |  |  | 
32 | CC(C)(C)NC(=O)[C@@H]1CN(Cc2cccnc2)CCN1C[C@@H](O)C[C@@H](Cc1ccccc1)C(=O)NC1c2ccccc2C[C@H]1O (single isomer, unassigned) |  | 50 nM |  |  |  |  | 
33 | NNC(=O)c1cccc(CN2C(=O)N(Cc3cccc(C(=O)NN)c3)[C@H](Cc3ccccc3)[C@H](O)[C@@H](O)[C@H]2Cc2ccccc2)c1 | 0.018 nM | 884 nM | 0.018 nM |  |  |  | 
34 | O=C(NO)c1cccc(CN2C(=O)N(Cc3cccc(C(=O)NO)c3)[C@H](Cc3ccccc3)[C@H](O)[C@@H](O)[C@H]2Cc2ccccc2)c1 | 0.02 nM | 448 nM | 0.02 nM |  |  |  | 
35 | O=C(Nc1nc2ccccc2[nH]1)c1cccc(CN2C(=O)N(Cc3cccc(C(=O)Nc4nc5ccccc5[nH]4)c3)[C@H](Cc3ccccc3)[C@H](O)[C@@H](O)[C@H]2Cc2ccccc2)c1 |  | 3.9 nM |  |  |  |  | 
36 | O=C1N(Cc2ccc(CO)cc2)[C@H](Cc2ccccc2)[C@H](O)[C@@H](O)[C@@H](Cc2ccccc2)N1Cc1ccc(CO)cc1 [DMP-323] |  | 115 nM |  |  |  |  | 
37 | CC(C)c1nc(CN(C)C(=O)N[C@H](C(=O)N[C@@H](Cc2ccccc2)C[C@H](O)[C@H](Cc2ccccc2)NC(=O)OCc2cncs2)C(C)C)cs1 [RITONAVIR] |  | 76 nM |  |  |  |  | 
38 | O=C(Nc1nnc(C(F)(F)F)s1)c1cccc(CN2C(=O)N(Cc3cccc(C(=O)Nc4nnc(C(F)(F)F)s4)c3)[C@H](Cc3ccccc3)[C@H](O)[C@@H](O)[C@H]2Cc2ccccc2)c1 | 0.18 nM | 74.8 nM |  |  |  |  | 
39 | CCNC(=O)c1cccc(CN2C(=O)N(Cc3cccc(C(=O)NCC)c3)[C@H](Cc3ccccc3)[C@H](O)[C@@H](O)[C@H]2Cc2ccccc2)c1 | 0.21 nM | 139 nM | 0.21 nM |  |  |  | 
40 | O=C(Nc1ccc(Br)cn1)c1cccc(CN2C(=O)N(Cc3cccc(C(=O)Nc4ccc(Br)cn4)c3)[C@H](Cc3ccccc3)[C@H](O)[C@@H](O)[C@H]2Cc2ccccc2)c1 | 0.035 nM | 28.2 nM | 0.04 nM |  |  |  | 
41 | N#CCNC(=O)c1cccc(CN2C(=O)N(Cc3cccc(C(=O)NCC#N)c3)[C@H](Cc3ccccc3)[C@H](O)[C@@H](O)[C@H]2Cc2ccccc2)c1 | 0.063 nM | 596 nM | 0.063 nM |  |  |  | 
42 | O=C(Nc1ncccn1)c1cccc(CN2C(=O)N(Cc3cccc(C(=O)Nc4ncccn4)c3)[C@H](Cc3ccccc3)[C@H](O)[C@@H](O)[C@H]2Cc2ccccc2)c1 | 0.152 nM | 220 nM | 0.15 nM |  |  |  | 
43 | Cc1csc(NC(=O)c2cccc(CN3C(=O)N(Cc4cccc(C(=O)Nc5nc(C)cs5)c4)[C@H](Cc4ccccc4)[C@H](O)[C@@H](O)[C@H]3Cc3ccccc3)c2)n1 | 0.025 nM | 4.1 nM |  |  |  |  | 
